Experimental data as given in ChEMBL document CHEMBL1961794, “Regulation of circadian behaviour and metabolism by synthetic REV-ERB agonists” (Nature, 2012).
Activity calls are given as the source filed them. No cut-off for these calls is given here.

Experiments:
[1] = target: Mineralocorticoid receptor (Homo sapiens) (UniProt P08235); assay: Effect on MCR(NR3C2) dependent reporter activity in HEK293 cells at 20 uM; assay type: cell-based
Outline: (§1)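 Specificity panel covering all 48 human nuclear receptors. HEK293 cells cotransfected with Gal4 DNA-binding domain–nuclear receptor fusions and a luciferase reporter. Compound tested at a single 20 μM concentration. Mean ± s.e.m., n=3.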

Mus musculus [2] = assay: Decreased expression of REV-ERB responsive gene Cyp7a1 in mouse liver after 6 days at 100 mg/kg; assay type: functional, organism-based; parameters: dose 100 mg/kg
[3] = target: Hepatocyte nuclear factor 4-gamma (Homo sapiens) (UniProt Q14541); assay: Effect on HNF4G(NR2A2) dependent reporter activity in HEK293 cells at 20 uM; assay type: cell-based; outline: as §1
[4] = target: Nuclear receptor subfamily 5 group A member 2 (Homo sapiens) (UniProt O00482); assay: Effect on CPF(NR5A2) dependent reporter activity in HEK293 cells at 20 uM; assay type: cell-based; outline: as §1
[5] = target: Estrogen receptor (Homo sapiens) (UniProt P03372); assay: Effect on ESR1(NR3A1) dependent reporter activity in HEK293 cells at 20 uM; assay type: cell-based; outline: as §1
[6] = target: Oxysterols receptor LXR-beta (Homo sapiens) (UniProt P55055); assay: Effect on LXRB(NR1H2) dependent reporter activity in HEK293 cells at 20 uM; assay type: cell-based; outline: as §1
[7] = target: Nuclear receptor subfamily 2 group E member 1 (Homo sapiens) (UniProt Q9Y466); assay: Effect on TLX(NR2E1) dependent reporter activity in HEK293 cells at 20 uM; assay type: cell-based
Outline: (§2)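 Cotransfection assay in HEK293 cells with Gal4 DNA-binding domain–nuclear receptor fusions, covering a panel of all 48 human nuclear receptors. Compounds were tested at 20 μM, with reporter luciferase as the read-out. Mean ± s.e.m., n=3.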

[8] = Brain concentration after 8 hours at 10mg/kg ip dose (10mg/ml suspension in 10%DMSO/10%Tween80); assay type: ADME, organism-based; details: mouse
Outline: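 Mice given a single 10mg/kg i.p. dose as a 10mg/ml suspension in 10/10/80 DMSO/Tween80/water. Brain levels (μM) measured at 2h and 8h post injection, with plasma sampled at 1, 2, 4 and 8h. Mean ± s.e.m., n=3.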

[9] = target: Thyroid hormone receptor beta (Homo sapiens) (UniProt P10828); assay: Effect on THRB(NR1A2) dependent reporter activity in HEK293 cells at 20 uM; assay type: cell-based; outline: as §2
[10] = target: Retinoic acid receptor beta (Homo sapiens) (UniProt P10826); assay: Effect on RARB(NR1B2) dependent reporter activity in HEK293 cells at 20 uM; assay type: cell-based; outline: as §1
[11] = target: Steroid hormone receptor ERR2 (Homo sapiens) (UniProt O95718); assay: Effect on ERR2(NR3B2) dependent reporter activity in HEK293 cells at 20 uM; assay type: cell-based; outline: as §1
[12] = target: Retinoic acid receptor gamma (Homo sapiens) (UniProt P13631); assay: Effect on RARG(NR1B3) dependent reporter activity in HEK293 cells at 20 uM; assay type: cell-based; outline: as §1
[13] = target: Nuclear receptor subfamily 6 group A member 1 (Homo sapiens) (UniProt Q15406); assay: Effect on GCNF(NR6A1) dependent reporter activity in HEK293 cells at 20 uM; assay type: cell-based; outline: as §1
[14] = target: Glucocorticoid receptor (Homo sapiens) (UniProt P04150); assay: Effect on GCR(NR3C1) dependent reporter activity in HEK293 cells at 20 uM; assay type: cell-based; outline: as §1
[15] = target: Nuclear receptor subfamily 1 group D member 2 (Homo sapiens, UniProt Q14995); assay: Increased REV-ERB-beta LBD dependent repressor activity in HEK293 cell reporter assay; assay type: cell-based
[16] = target: Peroxisome proliferator-activated receptor delta (Homo sapiens) (UniProt Q03181); assay: Effect on PPARD(NR1C2) dependent reporter activity in HEK293 cells at 20 uM; assay type: cell-based; outline: as §1
[17] = target: Estrogen-related receptor gamma (Homo sapiens) (UniProt P62508); assay: Effect on ERR3(NR3B3) dependent reporter activity in HEK293 cells at 20 uM; assay type: cell-based; outline: as §1
[18] = target: COUP transcription factor 2 (Homo sapiens) (UniProt P24468); assay: Effect on TFCOUP2(NR2F2) dependent reporter activity in HEK293 cells at 20 uM; assay type: cell-based; outline: as §2
[19] = target: Nuclear receptor subfamily 2 group C member 2 (Homo sapiens) (UniProt P49116); assay: Effect on TR4(NR2C2) dependent reporter activity in HEK293 cells at 20 uM; assay type: cell-based; outline: as §2
Mus musculus [20] = assay: Decreased expression of REV-ERB responsive gene Serpine1 in mouse liver after 6 days at 100 mg/kg; assay type: functional, organism-based; parameters: dose 100 mg/kg
[21] = Plasma concentration after 2 hours at 100mg/kg ip dose (10mg/ml solution in 15% Cremophor); assay type: ADME, organism-based; details: mouse, read-out: Conc_plasma
Outline: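 Single 100 mg/kg i.p. dose given to mice as a 10 mg/ml solution in 15% Cremophor. Plasma drug concentration (μM) was measured at 2 and 8 h post-injection. Mean ± s.e.m., n=3.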

[22] = target: Nuclear receptor subfamily 2 group C member 1 (Homo sapiens) (UniProt P13056); assay: Effect on TR2(NR2C1) dependent reporter activity in HEK293 cells at 20 uM; assay type: cell-based; outline: as §2
[23] = target: Steroid hormone receptor ERR1 (Homo sapiens) (UniProt P11474); assay: Effect on ERR1(NR3B1) dependent reporter activity in HEK293 cells at 20 uM; assay type: cell-based; outline: as §1
[24] = target: Retinoic acid receptor RXR-gamma (Homo sapiens) (UniProt P48443); assay: Effect on RXRG(NR2B3) dependent reporter activity in HEK293 cells at 20 uM; assay type: cell-based; outline: as §1
[25] = target: Nuclear receptor subfamily 0 group B member 2 (Homo sapiens) (UniProt Q15466); assay: Effect on SHP(NR0B2) dependent reporter activity in HEK293 cells at 20 uM; assay type: cell-based; outline: as §2
[26] = target: Nuclear receptor subfamily 2 group F member 6 (Homo sapiens) (UniProt P10588); assay: Effect on EAR2(NR2F6) dependent reporter activity in HEK293 cells at 20 uM; assay type: cell-based; outline: as §1
[27] = target: Nuclear receptor subfamily 1 group I member 2 (Homo sapiens, UniProt O75469); assay: Effect on PXR(NR1I2) dependent reporter activity in HEK293 cells at 20 uM; assay type: cell-based; details: hek293, 20 µM; outline: as §1
[28] = target: Retinoic acid receptor RXR-beta (Homo sapiens) (UniProt P28702); assay: Effect on RXRB(NR2B2) dependent reporter activity in HEK293 cells at 20 uM; assay type: cell-based; outline: as §1
[29] = target: Progesterone receptor (Homo sapiens) (UniProt P06401); assay: Effect on PGR(NR3C3) dependent reporter activity in HEK293 cells at 20 uM; assay type: cell-based; outline: as §1
[30] = target: Nuclear receptor ROR-gamma (Homo sapiens) (UniProt P51449); assay: Effect on RORG(NR1F3) dependent reporter activity in HEK293 cells at 20 uM; assay type: cell-based; outline: as §1
[31] = target: Steroidogenic factor 1 (Homo sapiens) (UniProt Q13285); assay: Effect on SF1(NR5A1) dependent reporter activity in HEK293 cells at 20 uM; assay type: cell-based; outline: as §1
[32] = target: Hepatocyte nuclear factor 4-alpha (Homo sapiens) (UniProt P41235); assay: Effect on HNF4A(NR2A1) dependent reporter activity in HEK293 cells at 20 uM; assay type: cell-based; outline: as §1

Sequence of Steroid hormone receptor ERR2 (Homo sapiens) (O95718 whole entry): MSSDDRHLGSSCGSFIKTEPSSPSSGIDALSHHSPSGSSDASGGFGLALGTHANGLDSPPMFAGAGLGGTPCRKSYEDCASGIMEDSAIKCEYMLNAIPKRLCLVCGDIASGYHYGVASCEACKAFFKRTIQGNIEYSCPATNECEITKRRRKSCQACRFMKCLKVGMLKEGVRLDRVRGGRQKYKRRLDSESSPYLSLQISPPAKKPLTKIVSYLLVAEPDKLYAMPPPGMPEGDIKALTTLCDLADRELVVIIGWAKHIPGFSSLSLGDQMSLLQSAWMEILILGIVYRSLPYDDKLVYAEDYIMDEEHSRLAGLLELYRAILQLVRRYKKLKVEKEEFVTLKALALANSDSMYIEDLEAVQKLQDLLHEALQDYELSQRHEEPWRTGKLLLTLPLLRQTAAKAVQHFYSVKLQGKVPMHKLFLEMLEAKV
Sequence of COUP transcription factor 2 (Homo sapiens) (P24468 whole entry): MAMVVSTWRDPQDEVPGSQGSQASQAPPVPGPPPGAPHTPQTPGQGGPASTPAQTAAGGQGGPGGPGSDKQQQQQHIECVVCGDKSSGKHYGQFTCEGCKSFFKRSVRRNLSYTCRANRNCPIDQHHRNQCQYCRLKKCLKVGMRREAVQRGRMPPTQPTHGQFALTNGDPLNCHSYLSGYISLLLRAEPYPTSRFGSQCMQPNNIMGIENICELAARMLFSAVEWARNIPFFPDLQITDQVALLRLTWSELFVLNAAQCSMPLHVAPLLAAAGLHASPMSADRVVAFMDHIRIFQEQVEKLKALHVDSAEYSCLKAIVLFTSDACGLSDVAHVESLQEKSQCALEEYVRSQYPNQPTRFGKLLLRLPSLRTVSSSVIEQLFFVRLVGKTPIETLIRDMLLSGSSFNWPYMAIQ
Sequence of Retinoic acid receptor RXR-gamma (Homo sapiens) (P48443 whole entry): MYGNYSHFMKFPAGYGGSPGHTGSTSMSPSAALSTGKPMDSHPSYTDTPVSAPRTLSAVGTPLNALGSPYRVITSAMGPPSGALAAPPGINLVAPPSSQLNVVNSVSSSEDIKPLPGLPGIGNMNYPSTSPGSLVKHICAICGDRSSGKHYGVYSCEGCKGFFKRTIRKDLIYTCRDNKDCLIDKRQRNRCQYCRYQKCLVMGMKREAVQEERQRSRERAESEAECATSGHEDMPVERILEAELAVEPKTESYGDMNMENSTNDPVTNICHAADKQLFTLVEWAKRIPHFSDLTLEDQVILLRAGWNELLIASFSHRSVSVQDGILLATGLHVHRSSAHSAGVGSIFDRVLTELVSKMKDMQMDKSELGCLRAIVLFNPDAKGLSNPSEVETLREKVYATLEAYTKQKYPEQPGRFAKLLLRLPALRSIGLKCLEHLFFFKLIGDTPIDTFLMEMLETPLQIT
Sequence of Peroxisome proliferator-activated receptor delta (Homo sapiens) (Q03181 whole entry): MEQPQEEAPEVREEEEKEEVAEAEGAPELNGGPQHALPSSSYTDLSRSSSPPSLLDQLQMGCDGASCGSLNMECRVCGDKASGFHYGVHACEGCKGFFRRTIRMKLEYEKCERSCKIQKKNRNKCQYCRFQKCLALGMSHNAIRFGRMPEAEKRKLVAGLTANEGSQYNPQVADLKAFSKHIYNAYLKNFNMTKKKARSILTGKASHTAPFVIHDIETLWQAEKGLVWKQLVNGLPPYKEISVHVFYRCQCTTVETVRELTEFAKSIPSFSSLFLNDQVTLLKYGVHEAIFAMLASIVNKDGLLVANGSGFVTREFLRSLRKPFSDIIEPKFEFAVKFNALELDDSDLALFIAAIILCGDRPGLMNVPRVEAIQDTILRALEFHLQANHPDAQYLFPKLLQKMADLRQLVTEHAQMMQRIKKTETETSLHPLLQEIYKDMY
Sequence of Nuclear receptor subfamily 6 group A member 1 (Homo sapiens) (Q15406 whole entry): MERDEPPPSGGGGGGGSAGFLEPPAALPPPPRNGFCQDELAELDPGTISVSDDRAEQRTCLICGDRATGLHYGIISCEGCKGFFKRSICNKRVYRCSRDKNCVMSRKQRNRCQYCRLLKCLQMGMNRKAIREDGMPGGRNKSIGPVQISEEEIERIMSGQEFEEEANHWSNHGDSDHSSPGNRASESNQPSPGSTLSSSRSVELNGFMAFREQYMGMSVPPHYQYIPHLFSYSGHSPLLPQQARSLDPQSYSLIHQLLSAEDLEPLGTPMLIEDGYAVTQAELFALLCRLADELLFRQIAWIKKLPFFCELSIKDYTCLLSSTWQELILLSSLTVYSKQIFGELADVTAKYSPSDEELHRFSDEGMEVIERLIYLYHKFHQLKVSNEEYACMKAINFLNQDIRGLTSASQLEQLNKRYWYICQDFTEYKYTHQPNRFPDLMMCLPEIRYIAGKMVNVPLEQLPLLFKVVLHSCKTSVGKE
Sequence of Nuclear receptor subfamily 2 group F member 6 (Homo sapiens) (P10588 whole entry): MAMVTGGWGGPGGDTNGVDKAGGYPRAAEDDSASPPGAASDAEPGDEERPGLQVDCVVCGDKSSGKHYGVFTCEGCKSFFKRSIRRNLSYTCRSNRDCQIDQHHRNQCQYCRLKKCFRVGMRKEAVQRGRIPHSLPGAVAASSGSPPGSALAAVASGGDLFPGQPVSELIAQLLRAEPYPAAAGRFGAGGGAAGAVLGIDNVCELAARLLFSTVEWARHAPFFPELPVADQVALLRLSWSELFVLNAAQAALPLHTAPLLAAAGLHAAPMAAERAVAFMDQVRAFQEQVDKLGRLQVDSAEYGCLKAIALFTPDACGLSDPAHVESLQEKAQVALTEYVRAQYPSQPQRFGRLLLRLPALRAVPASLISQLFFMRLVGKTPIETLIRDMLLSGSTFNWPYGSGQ
Sequence of Glucocorticoid receptor (Homo sapiens) (P04150 whole entry, the tested form may be a part): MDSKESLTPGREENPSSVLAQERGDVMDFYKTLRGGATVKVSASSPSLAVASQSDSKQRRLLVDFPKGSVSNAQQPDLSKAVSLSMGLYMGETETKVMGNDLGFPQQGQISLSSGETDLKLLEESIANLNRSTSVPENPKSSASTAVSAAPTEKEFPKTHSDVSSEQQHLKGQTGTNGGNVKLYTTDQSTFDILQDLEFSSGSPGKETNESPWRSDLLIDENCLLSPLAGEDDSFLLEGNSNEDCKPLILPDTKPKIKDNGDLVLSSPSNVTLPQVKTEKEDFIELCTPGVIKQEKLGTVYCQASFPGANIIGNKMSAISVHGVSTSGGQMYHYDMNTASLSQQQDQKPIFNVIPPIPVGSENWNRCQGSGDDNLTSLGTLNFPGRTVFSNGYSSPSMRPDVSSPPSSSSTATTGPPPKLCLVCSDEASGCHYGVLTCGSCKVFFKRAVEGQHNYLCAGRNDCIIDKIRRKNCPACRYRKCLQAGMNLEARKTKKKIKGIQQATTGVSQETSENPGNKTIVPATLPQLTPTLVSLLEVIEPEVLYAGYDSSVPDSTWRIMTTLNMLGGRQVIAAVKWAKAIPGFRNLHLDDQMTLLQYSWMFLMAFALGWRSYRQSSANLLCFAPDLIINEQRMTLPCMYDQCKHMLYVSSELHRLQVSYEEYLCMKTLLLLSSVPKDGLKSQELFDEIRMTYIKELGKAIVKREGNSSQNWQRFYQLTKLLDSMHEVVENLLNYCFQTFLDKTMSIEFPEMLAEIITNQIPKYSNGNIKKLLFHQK
Sequence of Nuclear receptor subfamily 1 group D member 2 (Q14995 whole entry, the tested form may be a part): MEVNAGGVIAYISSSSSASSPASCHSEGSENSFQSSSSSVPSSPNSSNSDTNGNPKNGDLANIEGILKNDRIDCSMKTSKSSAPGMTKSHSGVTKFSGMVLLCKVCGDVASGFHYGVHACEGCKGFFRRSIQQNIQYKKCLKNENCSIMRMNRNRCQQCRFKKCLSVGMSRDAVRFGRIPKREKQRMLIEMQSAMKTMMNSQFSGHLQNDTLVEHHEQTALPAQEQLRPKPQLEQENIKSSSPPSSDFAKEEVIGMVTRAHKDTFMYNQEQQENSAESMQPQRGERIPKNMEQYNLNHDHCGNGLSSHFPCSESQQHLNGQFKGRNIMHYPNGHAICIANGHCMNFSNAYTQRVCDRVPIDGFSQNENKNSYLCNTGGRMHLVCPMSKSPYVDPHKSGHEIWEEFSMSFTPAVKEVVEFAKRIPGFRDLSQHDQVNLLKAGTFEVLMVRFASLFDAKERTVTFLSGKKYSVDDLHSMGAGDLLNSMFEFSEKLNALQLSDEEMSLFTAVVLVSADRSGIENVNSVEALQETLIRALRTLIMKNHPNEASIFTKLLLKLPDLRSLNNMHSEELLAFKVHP
Sequence of Estrogen receptor (Homo sapiens) (P03372 whole entry): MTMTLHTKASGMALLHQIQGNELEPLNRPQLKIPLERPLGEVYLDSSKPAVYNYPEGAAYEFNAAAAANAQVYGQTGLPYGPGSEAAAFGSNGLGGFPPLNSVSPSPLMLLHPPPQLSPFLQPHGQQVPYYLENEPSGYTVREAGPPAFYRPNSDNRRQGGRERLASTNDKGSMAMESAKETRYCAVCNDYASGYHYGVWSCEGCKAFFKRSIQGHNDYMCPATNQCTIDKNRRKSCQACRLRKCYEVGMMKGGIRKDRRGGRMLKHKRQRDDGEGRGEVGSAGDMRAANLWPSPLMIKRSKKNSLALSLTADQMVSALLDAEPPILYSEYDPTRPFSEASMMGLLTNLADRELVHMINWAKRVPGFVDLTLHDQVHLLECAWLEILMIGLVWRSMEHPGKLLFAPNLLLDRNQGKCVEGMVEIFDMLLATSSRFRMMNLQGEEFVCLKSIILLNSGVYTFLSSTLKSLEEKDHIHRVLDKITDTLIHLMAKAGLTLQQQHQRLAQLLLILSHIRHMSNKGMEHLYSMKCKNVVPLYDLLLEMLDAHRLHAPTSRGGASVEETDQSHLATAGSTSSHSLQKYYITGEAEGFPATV
Sequence of Nuclear receptor subfamily 2 group E member 1 (Homo sapiens) (Q9Y466 whole entry, the tested form may be a part): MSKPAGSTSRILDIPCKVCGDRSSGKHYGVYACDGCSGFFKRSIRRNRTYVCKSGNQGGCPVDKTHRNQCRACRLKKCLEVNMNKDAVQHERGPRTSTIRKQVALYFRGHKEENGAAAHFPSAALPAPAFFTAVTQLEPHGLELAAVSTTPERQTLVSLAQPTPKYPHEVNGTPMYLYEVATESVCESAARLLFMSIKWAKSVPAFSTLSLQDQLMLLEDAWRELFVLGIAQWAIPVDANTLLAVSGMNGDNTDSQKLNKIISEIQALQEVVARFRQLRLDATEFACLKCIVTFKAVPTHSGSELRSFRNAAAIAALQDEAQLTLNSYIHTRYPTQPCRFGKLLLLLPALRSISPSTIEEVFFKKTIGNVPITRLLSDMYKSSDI

| SMILES | inhibition [1] | Reduced_Cyp7a1_gene_exp (Mus musculus [2]) | inhibition [3] | inhibition [4] | inhibition [5] | inhibition [6] | inhibition [7] | inhibition [9] | inhibition [10] | inhibition [11] | inhibition [12] | inhibition [13] | inhibition [14] | IC50 [15] | inhibition [16] | inhibition [17] | inhibition [18] | inhibition [19] | Reduced_Serpine1_gene_exp (Mus musculus [20]) | concentration at 2 h [21] | further results |
| --- | --- | --- | --- | --- | --- | --- | --- | --- | --- | --- | --- | --- | --- | --- | --- | --- | --- | --- | --- | --- | --- |
| CCCCCNC(=O)N1CCC(CN(Cc2ccc(Cl)cc2)Cc2ccc([N+](=O)[O-])s2)C1 (centres undefined) [SR9011] | inactive | Active | inactive | inactive | inactive | inactive | inactive | inactive | inactive | inactive | inactive | inactive | inactive | 560 nM (agonist) | inactive | inactive | inactive | inactive | Active | 15.3 µM | Conc_brain ([8]; in vivo, 8 h): Not Detected; inhibition [22]: inactive; inhibition [23]: inactive; inhibition [24]: inactive; inhibition [25]: inactive; inhibition [26]: inactive; Inhibition [27]: Not Active; inhibition [28]: inactive; inhibition [29]: inactive; inhibition [30]: inactive; inhibition [31]: inactive; inhibition [32]: inactive |
| CCOC(=O)N1CCC(CN(Cc2ccc(Cl)cc2)Cc2ccc([N+](=O)[O-])s2)C1 (centres undefined) [SR9009] | inactive | Active | inactive | inactive | inactive | inactive | inactive | inactive | inactive | inactive | inactive | inactive | inactive | 800 nM (agonist) | inactive | inactive | inactive | inactive | Active | 22.9 µM | concentration at 8 h ([8]; brain, read-out: Conc_brain): 0.11 µM; inhibition [22]: inactive; inhibition [23]: inactive; inhibition [24]: inactive; inhibition [25]: inactive; inhibition [26]: inactive; Inhibition [27]: Not Active; inhibition [28]: inactive; inhibition [29]: inactive; inhibition [30]: inactive; inhibition [31]: inactive; inhibition [32]: inactive |
